Experimental data from ChEMBL document CHEMBL1255487, “Preclinical evaluation of the antifolate QN254, 5-chloro- N'6'-(2,5-dimethoxy-benzyl)-quinazoline-2,4,6-triamine, as an antimalarial drug candidate” (Antimicrob Agents Chemother, 2010).

How the values were obtained:
Plasmodium berghei [1] = test: Antimalarial activity against Plasmodium berghei ANKA infected in NMRI mice (Mus musculus) assessed as reduction in parasitemia at 3 times 30 mg/kg, perorally measured on day 3 postinfection; type: functional; design: scale not given: the % may be the effect or the level left; details: route oral
How it was run: (§1)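 P. berghei ANKA given intravenously to groups of 5 female NMRI mice (20–22 g): 0.2 ml of 1 × 10^8 parasitized erythrocytes/ml from a donor mouse. Oral dosing in 0.5% carboxymethyl cellulose. Parasitemia counted by microscopy. Activity is the control-minus-treated parasitemia difference, expressed as percent of untreated controls.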

Plasmodium berghei [2] = test: Antimalarial activity against Plasmodium berghei ANKA infected in NMRI mice (Mus musculus) assessed as reduction in parasitemia at 3 times 60 mg/kg, perorally measured on day 3 postinfection; type: functional; design: scale not given: the % may be the effect or the level left; details: route oral; how it was run: as §1
Plasmodium berghei [3] = test: Antimalarial activity against Plasmodium berghei ANKA infected in NMRI mice (Mus musculus) assessed as reduction in parasitemia at 3 times 100 mg/kg, perorally measured on day 3 postinfection; type: functional; design: scale not given: the % may be the effect or the level left; details: route oral; how it was run: as §1
Plasmodium berghei [4] = test: Antimalarial activity against Plasmodium berghei ANKA infected in NMRI mice (Mus musculus) assessed as survival rate at 10 mg/kg, perorally administered as single dose; type: functional; details: route oral
How it was run: (§2)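 Infection: 5 female NMRI mice (20–22 g) per group, inoculated intravenously with 0.2 ml of donor blood at 1 × 10^8 parasitized erythrocytes/ml. Oral administration in 0.5% carboxymethyl cellulose. Survival time recorded up to 30 days after infection and averaged per group.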

Plasmodium berghei [5] = test: Antimalarial activity against Plasmodium berghei ANKA infected in NMRI mice (Mus musculus) assessed as survival rate at 30 mg/kg, perorally administered as single dose; type: functional; details: route oral; how it was run: as §2
Plasmodium berghei [6] = test: Antimalarial activity against Plasmodium berghei ANKA infected in NMRI mice (Mus musculus) assessed as survival rate at 60 mg/kg, perorally administered as single dose; type: functional; details: route oral; how it was run: as §2
Plasmodium berghei [7] = test: Antimalarial activity against Plasmodium berghei ANKA infected in NMRI mice (Mus musculus) assessed as cure rate at 60 mg/kg, perorally administered as single dose […]; type: functional; details: route oral
How it was run: (§3)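 Female NMRI mice (20–22 g), 5 per group, infected intravenously with 0.2 ml of 1 × 10^8 parasitized erythrocytes/ml from a fresh donor mouse. Compound suspended in 0.5% carboxymethyl cellulose and given orally. Survival followed to day 30 post-infection; an animal was scored cured if it survived to day 30 without parasites.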

Plasmodium berghei [8] = test: Antimalarial activity against Plasmodium berghei ANKA infected in NMRI mice (Mus musculus) assessed as cure rate at 3 times 60 mg/kg, perorally measured on day 3 postinfection; type: functional; details: route oral; how it was run: as §3
Mus musculus [9] = test: Toxicity in NMRI mice (Mus musculus) infected with Plasmodium berghei ANKA at 15 mg/kg, perorally administered as single dose measured up to 30 days postinfection; type: organism-based; design: dose 15 mg/kg, route oral; details: in vivo, po, 720 h
Mus musculus [10] = test: Toxicity in NMRI mice (Mus musculus) infected with Plasmodium berghei ANKA at 60 mg/kg, perorally administered as single dose measured up to 30 days postinfection; type: organism-based; design: dose 60 mg/kg, route oral; details: in vivo, po, 720 h
Mus musculus [11] = test: Toxicity in NMRI mice (Mus musculus) infected with Plasmodium berghei ANKA at 3 times 30 mg/kg, perorally measured up to 30 days postinfection; type: organism-based; design: dose 30 mg/kg, route oral; details: in vivo, po, 720 h
[12] = Binding affinity to wild type Plasmodium falciparum DHFR by competitive binding assay
[13] = Binding affinity to recombinant Plasmodium falciparum V1/S DHFR S108N, N51I, C59R, I164L mutant by competitive binding assay; design: species or system V1S
[14] = AUC (0 to 24 hrs) in Wistar rat at 50 mg/kg, po; type: ADME, organism-based; design: time < 24 hr, dose 50 mg/kg, route oral; details: plasma
Rattus norvegicus = test: Toxicity in Wistar rat assessed as occurrence of bone marrow degeneration at => 50 mg/kg, po after 2 weeks; type: organism-based; design: dose 50 mg/kg, route oral; details: in vivo, 336 h
How it was run: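 Male Wistar rats, about 10 weeks old (254–292 g), 5 per group, gavaged daily with 50, 150 or 500 mg/kg/day. Vehicle was 10% of 1% aqueous Solutol HS15 plus 90% of 0.5% aqueous methylcellulose; exploratory 2-week design. Clinical observations, body weight, food intake, hematology, clinical chemistry and gross pathology recorded. Histopathology covered gross lesions and selected organs in the control and low-dose groups.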

Plasmodium falciparum = test: Antimalarial activity against pyrimethamine-resistant Plasmodium falciparum clinical isolate harboring S108N, N51I mutation in DHFR assessed as decrease in parasitaemia; type: functional, organism-based
How it was run: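 P. falciparum grown in RPMI 1640 with 10% (v/v) human serum, 25 mM bicarbonate, 2 mM glutamine, 25 mM HEPES, 5 nM para-aminobenzoic acid and 23 nM folic acid. Parasites exposed to a concentration series. Read-out is [3H]hypoxanthine incorporation into nucleic acid. IC50 taken from non-linear regression of the dose–response curve.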

[15] = Cmax in CD-1 mouse at 25 mg/kg, po; type: ADME, organism-based; design: dose 25 mg/kg, route oral; details: in vivo
How it was run: (§4)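 Mice dosed with 25 mg/kg p.o. as a 2.5 mg/ml suspension in 0.5% CMC, or with 5 mg/kg i.v. at 1 mg/ml in 10% NMP, 30% PEG 400 and 60% of 10% vitamin E-TPGS. Blood sampled at several time points. Plasma extracted with acidified acetonitrile (8:1) and quantified by LC-MS, LLOQ 12 ng/ml.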

[16] = Half life in CD-1 mouse at 25 mg/kg, po; type: ADME, organism-based; design: dose 25 mg/kg, route oral; details: in vivo; how it was run: as §4
[17] = Half life in Wistar rat at 25 mg/kg, po; type: ADME, organism-based; design: dose 25 mg/kg, route oral; details: in vivo
How it was run: (§5)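 Rats dosed with 25 mg/kg p.o. as a 2.5 mg/ml suspension in 0.5% CMC, or with 5 mg/kg i.v. at 1 mg/ml in 10% NMP, 30% PEG 400 and 60% of 10% vitamin E-TPGS. Plasma sampled over time, extracted with acidified acetonitrile (8:1) and quantified by LC-MS, LLOQ 12 ng/ml.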

[18] = Oral bioavailability in CD-1 mouse at 25 mg/kg; type: ADME, organism-based; details: in vivo; how it was run: as §4
[19] = Oral bioavailability in Wistar rat at 25 mg/kg; type: ADME, organism-based; details: in vivo; how it was run: as §5
[20] = Clearance in CD-1 mouse at 5 mg/kg, iv; type: ADME, organism-based; design: dose 5 mg/kg, route intravenous; details: in vivo; how it was run: as §4
[21] = Clearance in Wistar rat at 5 mg/kg, iv; type: ADME, organism-based; design: dose 5 mg/kg, route intravenous; details: in vivo; how it was run: as §5
Plasmodium berghei [22] = test: Antimalarial activity against Plasmodium berghei ANKA infected in NMRI mice (Mus musculus) assessed as reduction in parasitemia at 10 mg/kg, perorally administered as single dose measured on day 3 postinfection; type: functional; design: scale not given: the % may be the effect or the level left; details: route oral; how it was run: as §1
Plasmodium berghei [23] = test: Antimalarial activity against Plasmodium berghei ANKA infected in NMRI mice (Mus musculus) assessed as reduction in parasitemia at 30 mg/kg, perorally administered as single dose measured on day 3 postinfection; type: functional; design: scale not given: the % may be the effect or the level left; details: route oral; how it was run: as §1
Plasmodium berghei [24] = test: Antimalarial activity against Plasmodium berghei ANKA infected in NMRI mice (Mus musculus) assessed as reduction in parasitemia at 60 mg/kg, perorally administered as single dose measured on day 3 postinfection; type: functional; design: scale not given: the % may be the effect or the level left; details: route oral; how it was run: as §1
Plasmodium berghei [25] = test: Antimalarial activity against Plasmodium berghei ANKA infected in NMRI mice (Mus musculus) assessed as reduction in parasitemia at 100 mg/kg, perorally administered as single dose measured on day 3 postinfection; type: functional; design: scale not given: the % may be the effect or the level left; details: route oral; how it was run: as §1
[26] = AUC (0 to 24 hrs) in NMRI mouse at 26.5 mg/kg, po; details: plasma

For `COc1ccc(OC)c(CNc2ccc3nc(N)nc(N)c3c2Cl)c1`, the Activity (Plasmodium berghei [1]) was greater than 99.99%, the Activity (Plasmodium berghei [2]) was greater than 99.99% and the Activity (Plasmodium berghei [3]) was greater than 99.99%. It also gave a Survival (Plasmodium berghei [4]) of 6 days, a Survival (Plasmodium berghei [5]) of 8.1 days and a Survival (Plasmodium berghei [6]) of 12 days. The Activity (Plasmodium berghei [7]) was 0%, the Activity (Plasmodium berghei [8]) was 60% and the Activity (Mus musculus [9]) was 0%. It also gave an Activity (Mus musculus [10]) of 0%, an Activity (Mus musculus [11]) of 0% and a Ki [12] of 0.39 nM. The Ki [13] was 0.58 nM, the AUC(0-t) at 24 h [14] was 27600 ng·h/mL and the Activity (Rattus norvegicus) was “Toxic”. The IC50 (Plasmodium falciparum) was 4.48 nM, the Cmax [15] was 5.1 µM and the half-life [16] was 290 min. The half-life [17] was 558 min, the bioavailability [18] was 100% and the bioavailability [19] was 63%. It also gave a clearance [20] of 51.1 mL/min/kg, a clearance [21] of 17 mL/min/kg and an Activity (Plasmodium berghei [22]) of 59%. It also gave an Activity (Plasmodium berghei [23]) greater than 99.99%, an Activity (Plasmodium berghei [24]) greater than 99.99% and an Activity (Plasmodium berghei [25]) greater than 99.99%. The AUC(0-t) at 24 h [26] was 17000 ng·h/mL.
